The source made the active and inactive calls. The calls are words filed in the database; no cut-off is given here.
Key:
Rattus norvegicus [1] = assay: Increase of pain perception in ip dosed Wistar rat assessed as latency after 30 to 45 mins by hotplate method; type: functional, organism-based
Method in brief: (§1)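 Individually housed rats (22 °C, 12:12 h light–dark, food and water ad libitum) were randomized to ip vehicle, 10, 20 or 40 mg/kg. Extra groups (n = 10) got 20 or 40 mg/kg 15 min after AM251 (3 mg/kg ip); another group got AM251 alone. Pain perception was read as hot-plate latency to signs of discomfort.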

Rattus norvegicus [2] = assay: Reduction of core temperature in Wistar rat at 10 to 40 mg/kg, ip measured up to 45 mins in presence of AM251; type: functional, organism-based
Method in brief: (§2)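 Individually housed rats (22 °C, 12:12 h light–dark) were randomized to ip vehicle, 10, 20 or 40 mg/kg. Extra groups (n = 10) got 20 or 40 mg/kg 15 min after AM251 (3 mg/kg ip), plus an AM251-alone group. Core temperature was measured with a rectal probe after injection.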

Rattus norvegicus [3] = assay: Effect on sleep-awake cycle in Wistar rat assessed as increase in non rapid eye movement sleep at 20 mg/kg, ip measured up to 4 hrs by electromyographic analysis; type: functional, organism-based; parameters: dose 20 mg/kg
Method in brief: (§3)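 Rats (n = 6/group) had two hippocampal EEG electrodes implanted stereotaxically under ketamine/xylazine/acepromazine anaesthesia, then recovered 10 days and habituated 24 h. Two ip injections 15 min apart: DMSO (1 ml/kg) or AM251, then vegetal oil (1 ml/kg) or test drug. Dosing was at dark-phase onset. Wake, SWS and REMS were scored from EEG/EMG as time per hour over 12 h, plus sleep latency.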

Rattus norvegicus [4] = assay: Increase of pain perception in Wistar rat assessed as latency at 20 to 40 mg/kg, ip measured after 30 to 45 mins by hotplate method in presence of AM251; type: functional, organism-based; method in brief: as §1
Rattus norvegicus [5] = assay: Induction addiction in Wistar rat at 20 mg/kg, ip assessed as signs of dependence; type: ADME, organism-based; parameters: dose 20 mg/kg, route intraperitoneal; settings: in vivo
Method in brief: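 Conditioned place preference test at 20 mg/kg; time spent in the drug-paired compartment A was recorded as the index of rewarding effect or dependence.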

Rattus norvegicus [6] = assay: Effect on sleep-awake cycle in Wistar rat assessed as increase in rapid eye movement sleep at 20 mg/kg, ip measured up to 4 hrs by electromyographic analysis; type: functional, organism-based; parameters: dose 20 mg/kg; method in brief: as §3
Rattus norvegicus [7] = assay: Effect on sleep-awake cycle in Wistar rat assessed as increase in rapid eye movement sleep at 20 mg/kg, ip measured up to 4 hrs by electromyographic analysis in presence of AM251; type: functional, organism-based; parameters: dose 20 mg/kg; method in brief: as §3
Rattus norvegicus [8] = assay: Reduction of core temperature in ip dosed Wistar rat up to 45 mins; type: functional, organism-based; method in brief: as §2
Rattus norvegicus [9] = assay: Increase of pain perception in Wistar rat assessed as latency at 10 to 40 mg/kg, ip measured after 30 to 45 mins by hotplate method; type: functional, organism-based; method in brief: as §1
Rattus norvegicus [10] = assay: Reduction of core temperature in Wistar rat at 10 to 40 mg/kg, ip after 15 mins; type: functional; settings: dose mg/kg 10-40; route intraperitoneal; method in brief: as §2
Rattus norvegicus [11] = assay: Reduction of core temperature in Wistar rat at 10 to 40 mg/kg, ip up to 45 mins; type: functional; settings: dose mg/kg 10-40; route intraperitoneal; method in brief: as §2

## CCCCCC[C@H](C/C=C\CCCCCCCC(=O)N1CC2CC1CN2C)OC(=O)Cc1ccccc1 (stereo partly specified)
Rattus norvegicus [1]
  Activity: inactive
Rattus norvegicus [2]
  Activity: inactive
Rattus norvegicus [3]
  Activity: Active
Rattus norvegicus [4]
  Activity: inactive
Rattus norvegicus [5]
  Activity: Non-toxic
Rattus norvegicus [6]
  Activity: Active
Rattus norvegicus [7]
  Activity: inactive
Rattus norvegicus [8]
  Activity: inactive
Rattus norvegicus [9]
  Activity: Active
Rattus norvegicus [10]
  T: 1 °C
Rattus norvegicus [11]
  T: 1.5 °C
